Laboratory results: ChEMBL document CHEMBL1130046, “Modulation of melphalan resistance in glioma cells with a peripheral benzodiazepine receptor ligand-melphalan conjugate” (J Med Chem, 1997)

Key:
C6 [1] = assay: The compound was tested for cytotoxicity against C6 (Rat) Glioma cell lines; type: functional, cell-based
Outline: (§1)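 Adherent cells seeded in their usual medium and allowed to attach overnight at 37 °C. Drugs added fresh, melphalan in saline and others in ethanol (≤1% of well volume), then 48 h at 37 °C. SRB read-out: TCA fixation, SRB staining, dye taken up in 10 mM Tris, absorbance 560 nm. Growth expressed as % of control and IC50 calculated; two or three experiments. C6-MR selected by weekly 24 h melphalan steps starting at 10 µM. DAOY MR kept under 70-78 µM melphalan for 24 h every third passage.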

C6 [2] = assay: The compound was tested for cytotoxicity against C6-MR (Rat) Glioma cell lines; type: functional, cell-based; outline: as §1
D341 cell line [3] = assay: The compound was tested for cytotoxicity against D341 MR (human) Glioma cell lines; type: functional, cell-based
D341 cell line [4] = assay: The compound was tested for cytotoxicity against D341 (human) Glioma cell lines; type: functional, cell-based
D283 Med [5] = assay: The compound was tested for cytotoxicity against D283 (human) Glioma cell lines; type: functional, cell-based
RG2 = assay: The compound was tested for cytotoxicity against RG-2 (Rat) Glioma cell lines; type: functional, cell-based; outline: as §1
SF-126 = assay: The compound was tested for cytotoxicity against SF-126 (human) Glioma cell lines; type: functional, cell-based; outline: as §1
SF-188 = assay: The compound was tested for cytotoxicity against SF-188 (human) Glioma cell lines; type: functional, cell-based; outline: as §1
Daoy [6] = assay: The compound was tested for cytotoxicity against DAOY MR (human) Glioma cell lines; type: functional, cell-based; outline: as §1
Translocator protein [7] = molecular target: T1, Translocator protein (Rattus norvegicus, UniProt P16257); assay: Binding affinity for PBR (peripheral benzodiazepine receptor) in rat C6 glioma cells; type: cell-based
T1 sequence (P16257 whole entry, looked up): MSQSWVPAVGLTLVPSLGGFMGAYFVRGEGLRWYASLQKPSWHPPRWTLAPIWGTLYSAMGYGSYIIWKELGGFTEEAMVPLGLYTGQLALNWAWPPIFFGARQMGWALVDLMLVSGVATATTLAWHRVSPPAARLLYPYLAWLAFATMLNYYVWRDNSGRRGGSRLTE
Outline: (§2)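 Competitive displacement of [3H]Ro 5-4864 (1 nM final, 86.9 Ci/mmol) on rat whole-brain homogenate (~200 µg protein, 50 mM Tris-HCl pH 7.4) or C6/RG-2 cell homogenate (4 µg protein, 50 mM Tris-citrate pH 7.4). Incubation 60 min at 0-4 °C, duplicate tubes. Nonspecific binding with 10 µM PK-11195. Bound ligand collected by glass-fibre filtration, counted by scintillation, fitted by nonlinear regression.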

Translocator protein [8] = molecular target: T1, Translocator protein; assay: Binding affinity for PBR (peripheral benzodiazepine receptor) in rat RG-2 glioma cells; type: cell-based, RG2; outline: as §2
Translocator protein [9] = molecular target: T1, Translocator protein; assay: The compound was tested for binding affinity against PBR(peripheral benzodiazepine receptor) in normal rat brain homogenate; type: tissue-based; outline: as §2
Daoy [10] = assay: Glutathione (GSH) Concentrations DAOY MR cell line in Human Medulloblastoma Cells; type: functional
Daoy [11] = assay: Glutathione S-Transferase (GST) Activity against DAOY MR cell line in Human Medulloblastoma Cells; type: functional
Daoy [12] = assay: Glutathione (GSH) Concentrations DAOY cell line in Human Medulloblastoma Cells; type: functional
Daoy [13] = assay: Glutathione S-Transferase (GST) Activity against DAOY cell line in Human Medulloblastoma Cells; type: functional
Daoy [14] = assay: The compound was tested for cytotoxicity against DAOY(human) […] cell lines; type: functional, cell-based; outline: as §1
D283 Med [15] = assay: Glutathione (GSH) Concentrations D 283 MR cell line in Human Medulloblastoma Cells; type: functional
D341 cell line [16] = assay: Glutathione (GSH) Concentrations D341 cell line in Human Medulloblastoma Cells; type: functional
D341 cell line [17] = assay: Glutathione S-Transferase (GST) Activity against D 341cell line in Human Medulloblastoma Cells; type: functional
D283 Med [18] = assay: Glutathione S-Transferase (GST) Activity against D 283 MR cell line in Human Medulloblastoma Cells; type: functional
D283 Med [19] = assay: The compound was tested for cytotoxicity against D283 MR (human) Glioma cell lines; type: functional, cell-based
D283 Med [20] = assay: Glutathione (GSH) Concentrations D 283 cell line in Human Medulloblastoma Cells; type: functional
D283 Med [21] = assay: Glutathione S-Transferase (GST) Activity against D283 cell line in Human Medulloblastoma Cells; type: functional
D341 cell line [22] = assay: Glutathione (GSH) Concentrations D341 MR cell line in Human Medulloblastoma Cells; type: functional
D341 cell line [23] = assay: Glutathione S-Transferase (GST) Activity against D341 MR cell line in Human Medulloblastoma Cells; type: functional
[24] = molecular target: Translocator protein (Rattus norvegicus) (UniProt P16257); assay: Benzodiazepine receptor density in rat C6 glioma cells; type: cell-based; outline: as §2
Sequence of Translocator protein (Rattus norvegicus) (P16257 whole entry, looked up): as above

[25] = molecular target: Translocator protein (Rattus norvegicus) (UniProt P16257); assay: Benzodiazepine receptor density in rat RG-2 glioma cells; type: cell-based; settings: RG2; outline: as §2
[26] = molecular target: Translocator protein (Rattus norvegicus) (UniProt P16257); assay: Benzodiazepine receptor density in normal rat brain homogenate; type: tissue-based; outline: as §2
Daoy [27] = assay: The compound was tested for cytotoxicity against DAOY (human) Glioma cell lines; type: functional, cell-based; outline: as §1

For `N[C@@H](Cc1ccc(N(CCCl)CCCl)cc1)C(=O)O`, the IC50 (C6 [1]) was 11 µM, the IC50 (C6 [2]) was 74.9 µM and the IC50 (D341 cell line [3]) was 52.4 µM. It also gave an IC50 (D341 cell line [4]) of 12.4 µM, an IC50 (D283 Med [5]) of 6.8 µM and an IC50 (RG2) of 15.2 µM. For the same compound, the IC50 (SF-126) was 103 µM, the IC50 (SF-188) was 35.4 µM and the IC50 (Daoy [6]) was 140 µM.
`CCOC(=O)[C@@H](Cc1ccc(N(CCCl)CCCl)cc1)NC(=O)CCCN1C(=O)CN=C(c2ccccc2)c2cc(Cl)ccc21` was tested, and the IC50 (C6 [1]) was 43.4 µM, the IC50 (C6 [2]) was 74.4 µM and the IC50 (Translocator protein [7]) was 289 µM. The IC50 (Translocator protein [8]) was 390 µM, the IC50 (Translocator protein [9]) was 327 µM and the GSH (Daoy [10]) was 10.8 µM/g. For the same compound, the GST activity (Daoy [11]) was 84 nM min-1 (mg of protein)-1, the GSH (Daoy [12]) was 11.4 µM/g and the GST activity (Daoy [13]) was 88.7 nM min-1 (mg of protein)-1. For the same compound, the IC50 (Daoy [14]) was 40 µM, the GSH (D283 Med [15]) was 50.7 µM/g and the IC50 (D341 cell line [3]) was 32.8 µM. The GSH (D341 cell line [16]) was 17.5 µM/g, the GST activity (D341 cell line [17]) was 212.6 nM min-1 (mg of protein)-1 and the IC50 (D341 cell line [4]) was 25 µM. The GST activity (D283 Med [18]) was 417.3 nM min-1 (mg of protein)-1, the IC50 (D283 Med [19]) was 25 µM and the GSH (D283 Med [20]) was 18.4 µM/g. For the same compound, the GST activity (D283 Med [21]) was 150.6 nM min-1 (mg of protein)-1, the IC50 (D283 Med [5]) was 72.3 µM and the GSH (D341 cell line [22]) was 33.2 µM/g. The GST activity (D341 cell line [23]) was 327.9 nM min-1 (mg of protein)-1, the IC50 (RG2) was 34.3 µM and the IC50 (SF-126) was 21 µM. It also gave an IC50 (SF-188) of 17.3 µM and an IC50 (Daoy [6]) of 29.3 µM.
For `CN1C(=O)CN=C(c2ccc(Cl)cc2)c2cc(Cl)ccc21` [RO-54864], the IC50 (C6 [1]) was > 200 µM, the Bmax (pM (mg of protein)-1) [24] was 22 and the Bmax (pM (mg of protein)-1) [25] was 33. The Bmax (pM (mg of protein)-1) [26] was 0.29, the IC50 (RG2) was > 100 µM and the IC50 (SF-126) was > 100 µM. For the same compound, the IC50 (SF-188) was 138 µM.
For `O=C1CN=C(c2ccccc2)c2cc(Cl)ccc2N1` [NORDAZEPAM], the IC50 (C6 [1]) was > 200 µM, the IC50 (Translocator protein [9]) was 520 µM and the IC50 (Daoy [27]) was > 200 µM. The IC50 (D341 cell line [3]) was > 200 µM, the IC50 (D341 cell line [4]) was > 200 µM and the IC50 (D283 Med [19]) was > 200 µM. For the same compound, the IC50 (D283 Med [5]) was > 200 µM, the IC50 (RG2) was > 200 µM and the IC50 (SF-126) was > 100 µM. For the same compound, the IC50 (SF-188) was > 100 µM and the IC50 (Daoy [6]) was > 200 µM.
